Reference: ChEMBL document CHEMBL3046209, “Semisynthesis and quantitative structure-activity relationship (QSAR) study of novel aromatic esters of 4'-demethyl-4-deoxypodophyllotoxin as insecticidal agents” (2009)

Experiments:
Assay type in all cases: functional
Mythimna separata [1] = assay: In vivo insecticidal activity against pre-third-instar larval stage of Mythimna separata (Oriental armyworm) in corn leaves assessed as corrected mortality rate at 1 mg/ml treated for 3 secs before larval infestation measured after 24 days by leaf-dipping method; details: 576 h
Procedure, shortened: (§1)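 Leaf-dip assay: fresh corn leaves dipped 3 s in 1 mg/mL compound in acetone, then air-dried; acetone-only leaves served as control. Groups of 10 pre-third-instar larvae per dish fed treated leaves, replaced when consumed. After 48 h all dishes switched to untreated fresh leaves until adult emergence. Held at 25 ± 2 °C, RH 65–80%, 12 h/12 h light/dark. Corrected mortality scored.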

Mythimna separata [2] = assay: In vivo insecticidal activity against pre-third-instar larval stage of Mythimna separata (Oriental armyworm) in corn leaves assessed as corrected mortality rate at 1 mg/ml treated for 3 secs before larval infestation measured after 12 days by leaf-dipping method; details: 288 h; procedure, shortened: as §1
Mythimna separata [3] = assay: In vivo insecticidal activity against pre-third-instar larval stage of Mythimna separata (Oriental armyworm) in corn leaves assessed as corrected mortality rate at 1 mg/ml treated for 3 secs before larval infestation measured after 36 days by leaf-dipping method; details: 864 h; procedure, shortened: as §1

Compound	mortality at 1000 µg/mL (Mythimna separata [1]) [%]	mortality at 1000 µg/mL (Mythimna separata [2]) [%]	mortality at 1000 µg/mL (Mythimna separata [3]) [%]
COc1cc([C@@H]2c3cc4c(cc3C[C@H]3COC(=O)[C@@H]32)OCO4)cc(OC)c1OC(=O)Cc1ccccc1	25	10.7	29.6
COc1cc([C@@H]2c3cc4c(cc3C[C@H]3COC(=O)[C@@H]32)OCO4)cc(OC)c1OC(=O)c1cccnc1	10.7	3.5	62.9
COc1cc([C@@H]2c3cc4c(cc3C[C@H]3COC(=O)[C@@H]32)OCO4)cc(OC)c1OC(=O)Cc1cccc2ccccc12	17.8	7.1	37
COc1cc([C@@H]2c3cc4c(cc3C[C@H]3COC(=O)[C@@H]32)OCO4)cc(OC)c1OC(=O)c1cccc(C)c1	25	17.8	40.7
COc1cc([C@@H]2c3cc4c(cc3C[C@H]3COC(=O)[C@@H]32)OCO4)cc(OC)c1OC(=O)/C=C/c1ccccc1	17.8	10.7	48.1
COc1cc([C@@H]2c3cc4c(cc3C[C@H]3COC(=O)[C@@H]32)OCO4)cc(OC)c1OC(=O)c1ccncc1	21.4	14.2	59.2
COc1cc([C@@H]2c3cc4c(cc3C[C@H]3COC(=O)[C@@H]32)OCO4)cc(OC)c1OC(=O)c1ccccc1	42.8	28.5	48.1
COc1cc([C@@H]2c3cc4c(cc3C[C@H]3COC(=O)[C@@H]32)OCO4)cc(OC)c1OC(=O)c1cc([N+](=O)[O-])cc([N+](=O)[O-])c1	25	14.2	22.2
CC(=O)O[C@@H]1C[C@H](O)[C@@]23CO[C@@H](O)[C@]1(C)[C@@H]2C[C@@H](O)[C@]1(C)[C@@H]3C(=O)[C@H](OC(C)=O)[C@@]2(C)[C@H](c3ccoc3)C[C@H]3O[C@]321 [TOOSENDANIN]	35.7	21.4	40.7
COc1cc([C@@H]2c3cc4c(cc3C[C@H]3COC(=O)[C@@H]32)OCO4)cc(OC)c1OC(=O)c1ccccc1Cl	25	17.8	37
COc1cc([C@@H]2c3cc4c(cc3C[C@H]3COC(=O)[C@@H]32)OCO4)cc(OC)c1OC(=O)CCCc1c[nH]c2ccccc12	14.2	10.7	40.7
COc1cc([C@@H]2c3cc4c(cc3C[C@H]3COC(=O)[C@@H]32)OCO4)cc(OC)c1OC(=O)c1ccc([N+](=O)[O-])cc1	17.8	7.1	40.7
COc1cc([C@@H]2c3cc4c(cc3C[C@H]3COC(=O)[C@@H]32)OCO4)cc(OC)c1OC(=O)c1cccc([N+](=O)[O-])c1	14.2	3.5	51.8
COc1ccc(C(=O)Oc2c(OC)cc([C@@H]3c4cc5c(cc4C[C@H]4COC(=O)[C@@H]43)OCO5)cc2OC)cc1	21.4	3.5	25.9
COc1cc([C@@H]2c3cc4c(cc3C[C@H]3COC(=O)[C@@H]32)OCO4)cc(OC)c1OC(=O)c1ccc(Cl)cc1	14.2	0	29.6
COc1cc([C@@H]2c3cc4c(cc3C[C@H]3COC(=O)[C@@H]32)OCO4)cc(OC)c1OC(=O)c1ccc(C)cc1	17.8	7.1	33.3
